Structures can show the parent of a compound that is named as a salt.
Tested on: Trypanosoma brucei
Assay: Antitrypanosomal activity against Trypanosoma brucei
Assay type: functional, organism-based
How it was run: (§1)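 In vitro assay against bloodstream-form T. brucei grown at pH 7.4. Concentrations inhibiting growth by 50% (IC50) and 90% (IC90) were calculated. Values are the mean of triplicate experiments ± SEM.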

| SMILES | IC50 [µM] |
| --- | --- |
| NC12CC3CC(C1)CC(C1CCCCC1)(C3)C2 | 0.52 |
| NC1CCC(C23CC4CC(CC(C4)C2)C3)CC1 (configuration not stated) | 0.33 |
| NCCC12CC3CC(C1)CC(c1ccccc1)(C3)C2 | 0.62 |

Tested on: Trypanosoma brucei
Assay: Antitrypanosomal activity against Trypanosoma brucei 427 at pH 7.4
Assay type: functional, organism-based
How it was run: as §1

| SMILES | IC50 [µM] | IC90 [µM] |
| --- | --- | --- |
| CCCCCCCCC12CC3CC(CC(C3)C1N)C2 (configuration not stated) | 0.8 | 1.06 |
| CCCCCCCCCCC12CC3CC(CC(C3)C1N)C2 (configuration not stated) | 0.48 | 0.67 |
| CCCCCCC12CC3CC(CC(C3)/C1=N\NC(N)=S)C2 | 2.81 | 5.64 |
| CCCCCCCCCCCCCCC12CC3CC(CC(C3)/C1=N\NC(N)=S)C2 | 0.42 | 0.54 |
| N=C(N)N/N=C1\C2CC3CC(C2)CC1(Cc1ccccc1)C3 | 0.41 | 0.47 |
| CCCCCCC12CC3CC(CC(C3)C1N)C2 (configuration not stated) | 1.32 | 1.73 |
| CCCCCCCCCCCCC12CC3CC(CC(C3)C1NCC)C2 (configuration not stated) | 0.59 | 1.06 |
| CCCCCCCCCCC12CC3CC(CC(C3)C1NCC)C2 (configuration not stated) | 1.09 | 1.65 |
| CCCCCCCCCCCCC12CC3CC(CC(C3)C1N)C2 (configuration not stated) | 0.47 | 0.67 |
| CCCCCCCCCCCCCCC12CC3CC(CC(C3)/C1=N\NC(=N)N)C2 | 0.84 | 1.3 |
| CCCCCCCCCCCCCCC12CC3CC(CC(C3)C1N)C2 (configuration not stated) | 0.92 | 1.98 |
| CCCCCCC12CC3CC(CC(C3)C1NCC)C2 (configuration not stated) | > 2 |  |
| CCCCCCCCC12CC3CC(CC(C3)/C1=N\NC(=N)N)C2 | > 6 |  |
| CCCCCCC12CC3CC(CC(C3)/C1=N\NC(=N)N)C2 | > 6 |  |
| NC1C2CC3CC(C2)CC1(Cc1ccccc1)C3 (configuration not stated) | 2.07 | 2.65 |
| N=C(N)N/N=C1\C2CC3CC(C2)CC1(c1ccccc1)C3 | 2.12 | 2.81 |
| CCCCCCCCCCC12CC3CC(CC(C3)/C1=N\NC(=N)N)C2 | 0.09 | 0.11 |
| NC12CC3CC(CC(C3)C1)C2 [AMANTADINE HYDROCHLORIDE] | > 132 | > 132 |
| CC(N)C12CC3CC(CC(C3)C1)C2 (configuration not stated) [RIMANTADINE HYDROCHLORIDE] |  | 14 |

From ChEMBL document CHEMBL1141571, “Design, synthesis, and trypanocidal activity of new aminoadamantane derivatives” (J Med Chem, 2008)
